Test results: article PMC2606940 (The Journal of General Physiology, 2009)
Changes are numbered by the printed parent chain. Read-outs that look alike come from different tables or passages of the source.

Tests used:
CLC-0 E166F mutant = target: T1, CLC-0 E166F mutant (Torpedo marmorata, UniProt P21564, C212S/E166F); assay type: cell-based; settings: read-out: Apparent affinity (K1/2)
T1 sequence (P21564 1-805 E166F/C212S): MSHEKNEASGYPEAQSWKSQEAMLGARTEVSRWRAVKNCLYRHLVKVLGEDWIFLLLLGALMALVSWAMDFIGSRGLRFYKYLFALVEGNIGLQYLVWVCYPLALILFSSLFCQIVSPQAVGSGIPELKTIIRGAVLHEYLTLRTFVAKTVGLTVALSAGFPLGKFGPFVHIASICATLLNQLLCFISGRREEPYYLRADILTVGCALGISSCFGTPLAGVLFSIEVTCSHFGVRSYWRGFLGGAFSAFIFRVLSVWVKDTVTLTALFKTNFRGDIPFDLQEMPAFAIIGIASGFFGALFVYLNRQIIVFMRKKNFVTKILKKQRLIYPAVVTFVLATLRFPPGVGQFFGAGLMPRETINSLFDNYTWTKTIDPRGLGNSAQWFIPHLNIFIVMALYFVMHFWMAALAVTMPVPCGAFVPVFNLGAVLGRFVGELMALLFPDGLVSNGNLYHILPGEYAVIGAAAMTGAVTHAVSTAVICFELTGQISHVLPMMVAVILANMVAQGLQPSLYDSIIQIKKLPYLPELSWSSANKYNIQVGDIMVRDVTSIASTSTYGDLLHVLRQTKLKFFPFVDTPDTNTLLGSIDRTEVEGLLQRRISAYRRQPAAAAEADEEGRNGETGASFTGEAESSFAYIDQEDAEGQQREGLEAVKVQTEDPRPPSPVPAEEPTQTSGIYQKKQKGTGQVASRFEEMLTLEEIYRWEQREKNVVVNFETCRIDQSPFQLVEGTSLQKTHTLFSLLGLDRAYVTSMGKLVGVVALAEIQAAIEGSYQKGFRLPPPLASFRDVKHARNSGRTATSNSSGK
In short: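 CLC-0 mutants (C212S background) were lipofectamine-transfected into HEK293 cells and recorded 1–3 d later from inside-out patches. Pipette and bath contained 130 mM NaCl, 5 MgCl2, 10 HEPES and 1 EGTA (pH 7.4). Test compound was perfused onto the cytoplasmic side. A +80 mV prepulse preceded steps to steady state. The last-10-ms current was normalized to bracketing blocker-free controls and fitted to a Langmuir function for K1/2.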

[1] = target: T2, CLC-0 E166C/K519E mutant (E127/K519E) (Torpedo marmorata, UniProt P21564, C212S/E166C/K519E); assay type: cell-based
T2 sequence (P21564 1-805 E166C/C212S/K519E): T1 sequence (P21564 1-805 E166F/C212S) with F166C, K519E
In short: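 CLC-0 mutants in the C212S background were transfected into HEK293 cells with lipofectamine and recorded 1–3 d later as excised inside-out patches. Both sides held 130 mM NaCl, 5 mM MgCl2, 10 mM HEPES and 1 mM EGTA, pH 7.4. CPA was perfused continuously onto the cytoplasmic face. Steady-state current over the last 10 ms was normalized to bracketing blocker-free controls and fitted to a Langmuir function for K1/2. Values are mean ± SEM of ~4–6 patches.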

Row | SMILES | IC50 (CLC-0 E166F mutant; −40 mV) | IC50 (CLC-0 E166F mutant; −60 mV) | IC50 (CLC-0 E166F mutant; −80 mV) | IC50 (CLC-0 E166F mutant; −100 mV) | IC50 (CLC-0 E166F mutant; −120 mV) | IC50 (CLC-0 E166F mutant; −140 mV) | IC50 (CLC-0 E166F mutant; −160 mV) | IC50 ([1]; read-out: Apparent affinity (K1/2), −40 mV) | IC50 ([1]; read-out: Apparent affinity (K1/2), −60 mV) | IC50 ([1]; read-out: Apparent affinity (K1/2), −80 mV) | IC50 ([1]; read-out: Apparent affinity (K1/2), −100 mV) | IC50 ([1]; read-out: Apparent affinity (K1/2), −120 mV) | IC50 ([1]; read-out: Apparent affinity (K1/2), −140 mV) | IC50 ([1]; read-out: Apparent affinity (K1/2), −160 mV) | IC50 ([1]; read-out: K1/2, −140 mV (Fig. 6)) | apparent kon ([1]; −160 mV)
1 | O=C(O)COc1ccc(Cl)cc1 [CPA, p-chlorophenoxy acetate] | 5120 ± 1720 µM | 2060 ± 300 µM | 730 ± 90 µM | 350 ± 30 µM | 170 ± 20 µM | 93 ± 12 µM | 47 ± 7 µM | 730 ± 59 µM | 516 ± 46 µM | 377 ± 39 µM | 277 ± 37 µM | 203 ± 34 µM | 158 ± 31 µM | 115 ± 25 µM | ~160 µM | 110000 M⁻¹ s⁻¹
2 | CCCCCCCC(=O)O [octanoate] | 3090 ± 560 µM | 1630 ± 160 µM | 803 ± 50 µM | 455 ± 15 µM | 254 ± 7 µM | 150 ± 4 µM | 91 ± 1 µM | – | – | – | – | – | – | – | – | –
